Data from PMC3839535 (Nature chemical biology, 2013).
Entries after “also recorded” stand apart in the source; their conditions may differ.

How the values were obtained:
[1] = target: T1, human melanopsin (Homo sapiens, UniProt Q9UHM6); assay: Radioligand binding with [^3H]2-AA41612 to CHO^Opn4 cell membranes; conditions: competition binding
T1 sequence (Q9UHM6 1-478): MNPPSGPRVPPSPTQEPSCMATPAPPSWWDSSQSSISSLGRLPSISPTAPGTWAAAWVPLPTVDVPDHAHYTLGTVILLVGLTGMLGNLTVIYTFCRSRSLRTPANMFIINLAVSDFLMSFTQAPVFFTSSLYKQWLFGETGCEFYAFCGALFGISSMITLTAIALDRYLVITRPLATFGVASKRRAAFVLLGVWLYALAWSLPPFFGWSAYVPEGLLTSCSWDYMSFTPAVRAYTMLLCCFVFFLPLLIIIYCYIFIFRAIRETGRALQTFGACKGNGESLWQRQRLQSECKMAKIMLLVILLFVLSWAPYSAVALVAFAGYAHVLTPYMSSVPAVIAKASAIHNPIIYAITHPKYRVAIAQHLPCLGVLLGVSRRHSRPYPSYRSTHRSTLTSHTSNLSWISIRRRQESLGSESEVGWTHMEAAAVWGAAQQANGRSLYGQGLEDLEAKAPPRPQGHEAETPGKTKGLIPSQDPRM
Outline: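 Membranes came from light-exposed CHO cells stably expressing human melanopsin. Cells were sonicated in ice-cold 20 mM Tris-HCl, 10 mM EDTA, pH 7.4, then spun at 200g for 5 min and 40,000g for 20 min at 4 °C, and washed. Assay buffer was 50 mM Tris-HCl, 1 mM EDTA, 5 mM MgSO4, pH 7.4. Saturation binding used increasing concentrations of [3H] radioligand. Competition binding used 300 pM radioligand against increasing competitor for 2 h in the dark at 25 °C. Reactions were filtered through PEI-treated glass fibre filters and counted by scintillation. Nonspecific binding was defined with 10 µM 9-cis retinal, and specific binding was taken as total minus nonspecific.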

[2] = target: T1, human melanopsin; assay: Ca^2+ release assay in CHO^Opn4 cells; type: cell-based
[3] = target: T2, mouse melanopsin (Mus musculus, UniProt Q9QXZ9); assay: Melanopsin photocurrent in Xenopus oocytes; type: cell-based
T2 sequence (Q9QXZ9 1-521): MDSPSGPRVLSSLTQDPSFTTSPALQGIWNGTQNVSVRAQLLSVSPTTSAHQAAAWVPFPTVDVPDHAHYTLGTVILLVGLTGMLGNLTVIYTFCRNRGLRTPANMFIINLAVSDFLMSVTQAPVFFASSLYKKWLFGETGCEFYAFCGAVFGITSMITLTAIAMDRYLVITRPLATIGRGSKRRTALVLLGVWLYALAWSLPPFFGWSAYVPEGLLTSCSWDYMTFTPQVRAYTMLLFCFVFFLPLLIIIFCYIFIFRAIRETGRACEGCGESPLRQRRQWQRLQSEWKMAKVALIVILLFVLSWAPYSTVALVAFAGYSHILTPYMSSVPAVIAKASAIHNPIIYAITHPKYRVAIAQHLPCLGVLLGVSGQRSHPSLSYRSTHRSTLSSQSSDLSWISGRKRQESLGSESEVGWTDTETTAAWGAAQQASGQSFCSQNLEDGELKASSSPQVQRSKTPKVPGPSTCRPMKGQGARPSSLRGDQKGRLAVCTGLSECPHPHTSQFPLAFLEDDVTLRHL
Outline: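 Stage IV Xenopus oocytes injected with in vitro transcribed, polyadenylated mRNAs for mouse melanopsin, TrpC3, Gαq and Arrb1. Test compound was perfused for 3 min at increasing concentrations before 50 µM 11-cis retinal was added. Melanopsin photocurrent was recorded intracellularly in response to 60 s white light, averaged over n = 5 oocytes.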

[4] = system: rod/cone photoreceptors; assay: Electroretinogram; type: in vivo; conditions: WT C57BL/6J and Opn4^−/− mice, 30 mg kg^-1, recorded within 30 min of administration, versus vehicle
[5] = system: 74 biological targets including GPCRs and ion channels; assay: Radioligand binding panel of 74 biological targets; conditions: 10 µM
[6] = system: mice; assay: Pupillary light reflex; type: in vivo; conditions: 10^13 ph.cm^−2.s^−1
Outline: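 rd, WT and Opn4−/− mice carried an acrylic headpost and had at least 1 wk of recovery. Dark-adapted mice received vehicle or compound at 30 mg kg−1 IP 20 min before the first light, plus tropicamide in the left eye. The right eye was filmed under IR at 30 Hz. Each 5 min sequence was 1 min dark, 1 min 480 nm light (1 × 10^13 or 1 × 10^10 ph.cm−2.s−1), then 3 min dark. Sequences were repeated 19, 29 and 39 min post-injection. Pupil diameter was normalised to the mean of the first 20 s of darkness; n = 6–7.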

[7] = Pharmacokinetics: retina and brain levels after IP dosing; type: in vivo; conditions: mice, 30 mg kg^−1 IP, within 2 h
Outline: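 Mice were dosed at 30 mg kg−1 IP, and retina and brain were sampled at several times afterwards. Frozen brains were homogenised in four volumes of 50% water/30% 2-propanol/20% DMSO and spiked with internal standard. Samples were centrifuged and the supernatant analysed by LC/MS/MS. Quantitation used a standard curve (0–5,000 ng/ml) prepared in homogenate.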

[8] = system: neonatal mice; assay: Negative phototaxis assay; type: in vivo; conditions: WT neonatal pups (P7-P9), 30 mg kg^−1 sub-cutaneous, 480 nm light
Outline: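 WT and Opn4−/− pups aged P7–P9 were tested once daily. Pups were dark-adapted for 1 h, then given vehicle or compound at 30 mg kg−1 s.c. Each pup wore a head reflective sticker and sat in a transparent tube for 10 min. After 5 min of darkness, the head end was lit with 480 nm light at 9.5 × 10^15 ph/cm2/s. IR video covered 2 min before and 5 min after light onset. Head distance was scored in 1 s bins, and mean activity was compared before and after light. Pups without any bin above 1.3 mm/bin before light were excluded.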

SMILES | Hill slope, displacement of [^3H]2-AA41612 [1] | IC50 [2] | IC50 [3] | effect on rod and rod/cone electroretinogram [4] | slope of Schild regression (dose ratio) plot ([2]; versus 9-cis retinal, light-exposed CHO^Opn4 cells) | inhibition of radioligand binding to a panel of 74 biological targets [5] | effect on PLR under high light intensity ([6]; Wild type (WT) mice) | attenuation of pupil constriction in response to light ([6]; adult rd mice, 30 mg kg^−1 i.p. 20 min prior) | fraction cleared from the retina [7] | effect on light aversion (negative phototaxis) behavior [8]
CC1=C(/C=C/C(C)=C\C=C\C(C)=C\C=O)C(C)(C)CCC1 [9-cis retinal, reference compound] | ~1.0 |  |  |  |  |  |  |  |  | 
COc1cc(Cl)c(S(=O)(=O)N2CCCCC2)cc1Cl [AA41612, 1-(2,5-Dichloro-4-methoxy-benzenesulfonyl)-piperidine] | ~1.0 | 15.8 ± 1.8 nM | 20 nM |  |  |  |  |  |  | 
COc1ccc(S(=O)(=O)N2CCCCC2)cc1C [AA92593, 1-((4-methoxy-3-methylphenyl)sulfonyl)piperidine] | ~1.0 |  | 190 nM | no noticeable inhibition of rod/cone photoreceptors | 0.9 | failed to inhibit radioligand binding | attenuated PLR | ~ 50% | > 95% | significantly reduced; also recorded: remarkably reduced light aversion behavior
